In ChEMBL document CHEMBL1153805, “Phenylethanoid glycosides from Lantana fucata with in vitro anti-inflammatory activity” (J Nat Prod, 2009):

What was measured:
[1] = Antiproliferative activity against mouse J774A1 cells assessed as cell viability at 1 ug/ml after 72 hrs by MTT assay relative to LPS; assay type: cell-based, J774.A1
Method in brief: (§1)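 J774A.1 cells (3.5 × 10⁴/well) adhered 2 h at 37 °C, 5% CO₂. Medium was renewed, then serial dilutions of compound were added for 72 h. MTT was added for a further 3 h, formazan was dissolved in 50% DMF/20% SDS (pH 4.5), and OD was read at 620 nm. % dead cells = 100 − (OD treated/OD control) × 100. A cell-free control tested for MTT interference.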

[2] = Antiproliferative activity against mouse J774A1 cells assessed as cell viability at 10 ug/ml after 72 hrs by MTT assay relative to LPS; assay type: cell-based, J774.A1; method in brief: as §1
[3] = Antiproliferative activity against mouse J774A1 cells assessed as cell viability at 100 ug/ml after 72 hrs by MTT assay relative to LPS; assay type: cell-based, J774.A1; method in brief: as §1
J774.A1 [4] = experiment: Antiinflammatory activity in mouse J774A1 cells assessed as inhibition of LPS-induced NO release at 1 uM after 24 hrs treated 1 hr before LPS challenge relative to LPS; assay type: functional
Method in brief: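 J774A.1 murine macrophages plated at 5.0 × 10⁴ cells/well, adhered 2 h at 37 °C in 5% CO₂. Compounds (1-100 µg/mL) added 1 h before and simultaneously with E. coli LPS (6 × 10³ U/mL) to induce iNOS. After 24 h, nitrite in medium measured by Griess reagent against a sodium nitrite standard curve made in culture medium. Expressed as % inhibition versus LPS alone.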

J774.A1 [5] = experiment: Antiinflammatory activity in mouse J774A1 cells assessed as inhibition of LPS-induced NO release at 1 ug/ml after 24 hrs treated 1 hr before LPS challenge relative to LPS; assay type: functional
Method in brief: (§2)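 J774A.1 cells (5.0 × 10⁴/well) adhered 2 h at 37 °C, 5% CO₂. Compounds added 1 h before and simultaneously with E. coli LPS (6 × 10³ U/mL) to induce iNOS. Nitrite accumulated in medium was measured 24 h after LPS with Griess reagent against a sodium nitrite standard curve made in culture medium. Expressed as % inhibition versus LPS-only cells. L-NAME (1 µM) was the reference.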

J774.A1 [6] = experiment: Antiinflammatory activity in mouse J774A1 cells assessed as inhibition of LPS-induced NO release at 10 ug/ml after 24 hrs treated 1 hr before LPS challenge relative to LPS; assay type: functional; method in brief: as §2
J774.A1 [7] = experiment: Antiinflammatory activity in mouse J774A1 cells assessed as inhibition of LPS-induced NO release at 100 ug/ml after 24 hrs treated 1 hr before LPS challenge relative to LPS; assay type: functional; method in brief: as §2

Compound | viability at 72 h, 1 ug/ml [1] [%] | viability at 72 h, 10 ug/ml [2] [%] | viability at 72 h, 100 ug/ml [3] [%] | inhibition at 1 µM (J774.A1 [4]) [%] | inhibition at 1 µg/mL (J774.A1 [5]) [%] | inhibition at 10 µg/mL (J774.A1 [6]) [%] | inhibition at 100 µg/mL (J774.A1 [7]) [%]
Sc1ncnc2nc[nH]c12 [MERCAPTOPURINE ANHYDROUS] | 44.1 | 38 | 31.8 |  |  |  | 
COC(=O)[C@@H](N)CCCNC(=N)N[N+](=O)[O-] [L-NAME] |  |  |  | 46.6 |  |  | 
O=C(/C=C/c1ccc(O)c(O)c1)O[C@H]1[C@H](O[C@@H]2OC[C@@](O)(CO)[C@H]2O)[C@@H](O[C@@H]2OC[C@@](O)(CO)[C@H]2O)[C@H](OCCc2ccc(O)c(O)c2)O[C@@H]1CO [FUCATOSIDE C] | 96.4 | 96.8 | 94.3 |  | 4.4 | 31.8 | 93.7
O=C(/C=C/c1ccc(O)c(O)c1)O[C@H]1[C@H](O)[C@@H](O[C@@H]2OC[C@](O)(CO)[C@H]2O)[C@H](OCCc2ccc(O)c(O)c2)O[C@@H]1CO [FUCATOSIDE A] | 97.3 | 95.9 | 95 |  | 13.3 | 11.2 | 52.5
C[C@@H]1O[C@@H](O[C@H]2[C@H](OCCc3ccc(O)c(O)c3)O[C@H](CO)[C@@H](OC(=O)/C=C/c3ccc(O)c(O)c3)[C@@H]2O)[C@H](O)[C@H](O)[C@H]1O [PARVIFLOROSIDE A] | 96.7 | 95.9 | 96.9 |  | 3.8 | 9 | 88.5
O=C(/C=C/c1ccc(O)c(O)c1)O[C@H]1[C@H](O[C@@H]2OC[C@](O)(CO)[C@H]2O)[C@@H](O[C@@H]2OC[C@@H](O)[C@H](O)[C@H]2O)[C@H](OCCc2ccc(O)c(O)c2)O[C@@H]1CO [FUCATOSIDE B] | 97.5 | 96.1 | 94.4 |  | 13.7 | 16.4 | 81.4
